These results are taken from ChEMBL document CHEMBL1154878, “Discovery of benzhydrylpiperazine derivatives as CB1 receptor inverse agonists via privileged structure-based approach” (Eur J Med Chem, 2010).

Activity calls are given as the source filed them. The rule behind the calls is not given here.

For data set [1], the target named is T1, Cannabinoid receptor 1 (Homo sapiens, UniProt P21554). Nature of the data set: biochemical. Type of data set: cell-based, CHO.
Another data set has as its target Cannabinoid receptor 2 (Homo sapiens, UniProt P34972). Nature of the data set: Displacement of [3H]CP-55940 from human recombinant cannabinoid CB2 receptor expressed in CHO cells after 3 hrs by liquid scintillation counting. Type of data set: cell-based. Background: Displacement assays read how much labelled ligand stays bound in the presence of the test substance.

The target in data set [2] is T1, Cannabinoid receptor 1. Type of data set: functional, cell-based, CHO.
The target of data set [3] is T1, Cannabinoid receptor 1. Nature of the data set: Inverse agonist activity at human cannabinoid CB1 receptor expressed in CHO cells assessed as inhibition of forskolin-stimulated cAMP accumulation after 60 mins. Type of data set: functional, cell-based. Background: Cyclic AMP is a second messenger, typically raised through Gs and lowered through Gi signalling.
A short description of data set [4]: Plasma half life in Sprague-Dawley rat at 10 mg/kg, po. Type of data set: ADME, organism-based. More on the design: dose 10 mg/kg, route oral. The procedure, abridged:
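Male Sprague–Dawley rats fasted overnight, single oral dose 10 mg/kg. Blood collected at various time points into lithium heparin, plasma stored at -20 °C, extracted by protein precipitation and quantified by LC/MS/MS; n = 5 rats/group.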

Data set [5] deals with Rattus norvegicus. Nature of the data set: Antiobesity activity in diet-induced obese Sprague-Dawley rat assessed as reduction in food intake at 10 mg/kg, po after 3 hrs. Set-up: scale not given: the % may be the effect or the level left. Type of data set: functional. A digest of the protocol:
(§1)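 Male DIO Sprague-Dawley rats (HFD from weaning), randomized n = 14/group, individually caged. Single oral dose 10 mg/kg in 0.5% carboxymethyl cellulose (2 mL/kg) 1 h before dark onset. Preweighed pelleted food reweighed at 3 h and overnight (18 h) postdose for cumulative intake vs vehicle.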

For data set [6], the system named is Rattus norvegicus. Nature of the data set: Antiobesity activity in diet-induced obese Sprague-Dawley rat assessed as reduction in food intake at 10 mg/kg, po after 18 hrs. Type of data set: functional. More on the design: scale not given: the % may be the effect or the level left. A digest of the protocol: as §1
Data set [7] relates to Rattus norvegicus. Nature of the data set: Antiobesity activity in diet-induced obese Sprague-Dawley rat assessed as reduction in final body weight gain at 10 mg/kg, po SID after 12 days. Type of data set: functional, organism-based. More on the design: dose 10 mg/kg. A digest of the protocol: (§2)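 Male DIO rats (HFD from weaning, 60% kcal fat; used at 12-16 weeks, conditioned to water gavage 5 days), individually caged, n = 11-12/group. Oral gavage 10 mg/kg daily for 12 days, 1 h before dark cycle, in 0.5% carboxymethyl cellulose/water (2 mL/kg) vs vehicle. Food intake and body weight recorded daily; Student's t-test.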

Data set [8] has as its system Rattus norvegicus. As to the kind of experiment: Antiobesity activity in diet-induced obese Sprague-Dawley rat assessed as body weight progression at 10 mg/kg, po SID up to 12 days. Type of data set: functional, organism-based. More on the design: dose 10 mg/kg. The procedure, abridged:
as §2

Cannabinoid receptor 2, sequence (P34972 whole entry): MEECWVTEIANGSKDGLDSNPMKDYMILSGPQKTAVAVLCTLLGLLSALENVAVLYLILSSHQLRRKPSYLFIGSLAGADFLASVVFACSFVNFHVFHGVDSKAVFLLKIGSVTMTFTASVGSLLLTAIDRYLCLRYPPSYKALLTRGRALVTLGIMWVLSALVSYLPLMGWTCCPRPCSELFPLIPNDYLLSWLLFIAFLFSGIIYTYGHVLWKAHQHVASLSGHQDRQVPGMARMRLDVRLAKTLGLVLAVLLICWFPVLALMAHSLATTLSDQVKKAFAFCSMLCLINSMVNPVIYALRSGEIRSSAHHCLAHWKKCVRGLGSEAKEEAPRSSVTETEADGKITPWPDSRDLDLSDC
T1 sequence (P21554 whole entry): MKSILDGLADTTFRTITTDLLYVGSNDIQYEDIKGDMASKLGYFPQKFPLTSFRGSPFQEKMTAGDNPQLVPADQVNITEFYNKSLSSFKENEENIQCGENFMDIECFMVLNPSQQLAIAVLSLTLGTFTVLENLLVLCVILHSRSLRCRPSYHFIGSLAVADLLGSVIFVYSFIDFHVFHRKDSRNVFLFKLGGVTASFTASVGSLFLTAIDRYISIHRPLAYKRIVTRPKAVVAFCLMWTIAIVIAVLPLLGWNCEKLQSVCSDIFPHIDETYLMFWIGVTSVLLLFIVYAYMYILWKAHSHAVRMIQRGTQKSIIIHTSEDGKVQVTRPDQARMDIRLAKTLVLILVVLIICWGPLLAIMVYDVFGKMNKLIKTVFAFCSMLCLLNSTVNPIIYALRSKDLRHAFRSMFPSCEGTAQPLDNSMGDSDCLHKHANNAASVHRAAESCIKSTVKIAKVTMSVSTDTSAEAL

As a reminder, the Ki is the equilibrium dissociation constant of an inhibitor or competing ligand from its target. By IC50 is commonly meant the concentration that gives 50% inhibition. On to `O=C(NC1CCCCC1)N1CCN(C(c2ccccc2)c2cc(Cl)ccc2Cl)CC1` (centres undefined), for which the Ki was found to be 5.9 nM on Cannabinoid receptor 1 [1] and 899 nM at Cannabinoid receptor 2. In addition, at Cannabinoid receptor 1 [2], the midpoint of inhibition, the IC50, lay at 43 nM.
For the molecule `O=C(NC1CCCCC1)N1CCN(C(c2ccccc2)c2ccc(F)cc2Cl)CC1` (centres undefined), the Ki on Cannabinoid receptor 1 [1] is 8.1 nM; at Cannabinoid receptor 2, 1300 nM. In addition, the midpoint of inhibition at Cannabinoid receptor 1 [2], the IC50, lay at 68 nM.
Take `S=C(NC1CCCCC1)N1CCN(C(c2ccccc2)c2ccc(Cl)cc2Cl)CC1` (centres undefined): the inhibition constant (Ki) amounted to 0.2 nM on Cannabinoid receptor 1 [1] and 673 nM on Cannabinoid receptor 2. Moreover, the half-maximal inhibitory concentration (IC50) against Cannabinoid receptor 1 [2] was found to be 18 nM.
In the same order, the values of `O=C(NN1CCCCC1)N1CCN(C(c2ccccc2)c2ccc(Cl)cc2Cl)CC1` (centres undefined) are 1.2 nM, 1040 nM and 4.7 nM.
For `O=C(NC1CCCCC1)N1CCN(C(c2ccc(F)cc2)c2ccc(Cl)cc2Cl)CC1` (centres undefined) the same measures were 2.5 nM, 159 nM and 8.1 nM.
Consider `O=C(NC1CCCCC1)N1CCN(C(c2ccccc2)c2c(Cl)cccc2Cl)CC1` (centres undefined), for which the inhibition constant Ki on Cannabinoid receptor 1 [1] is 2.2 nM; on Cannabinoid receptor 2, 831 nM. Inhibition against Cannabinoid receptor 1 [2] was half-maximal at 55 nM (IC50).
In the same order, the values of `O=C(NC1CCCCC1)N1CCN(C(c2ccccc2)c2ccc(Cl)c(Cl)c2)CC1` (centres undefined) are 60 nM, 356 nM and 462 nM.
Take `O=C(NC1CCCCC1)N1CCN(C(c2ccccc2)c2ccccc2)CC1`: the Ki at Cannabinoid receptor 1 [1] came to 52 nM; on Cannabinoid receptor 2, 2410 nM.
With `O=C(C1CCCC1)N1CCN(C(c2ccccc2)c2ccc(Cl)cc2Cl)CC1` (centres undefined), the inhibition constant Ki at Cannabinoid receptor 1 [1] turned out to be 732 nM; on Cannabinoid receptor 2, 4880 nM. Besides, 403 nM corresponded to half-maximal inhibition against Cannabinoid receptor 1 [2] (IC50).
Turning to `O=C(C1CCCCC1)N1CCN(C(c2ccccc2)c2ccccc2)CC1`, the Ki at Cannabinoid receptor 1 [1] is 164 nM; at Cannabinoid receptor 2, 3050 nM.
`COc1ccc(C(c2ccc(Cl)cc2Cl)N2CCN(C(=O)NC3CCCCC3)CC2)cc1` (centres undefined): the Ki at Cannabinoid receptor 1 [1] is 2.6 nM; on Cannabinoid receptor 2, 290 nM. Also, 82 nM corresponded to half-maximal inhibition against Cannabinoid receptor 1 [2] (IC50).
Consider `O=C(NC1CCCCC1)N1CCN(C(c2ccc(Cl)cc2)c2ccc(Cl)cc2Cl)CC1` (centres undefined), for which the Ki came to 0.23 nM on Cannabinoid receptor 1 [1] and 26 nM at Cannabinoid receptor 2. In addition, on Cannabinoid receptor 1 [2], the IC50 was 19 nM.
For the molecule `O=C(NC1CCCCC1)N1CCN(C(c2cccc(Cl)c2)c2ccc(Cl)cc2Cl)CC1` (centres undefined), the Ki is 2.3 nM at Cannabinoid receptor 1 [1] and 407 nM at Cannabinoid receptor 2. The molecule also came in with an IC50 at Cannabinoid receptor 1 [2] of 161 nM.
For `O=C(N1CCN(C(c2ccccc2)c2ccc(Cl)cc2Cl)CC1)C12CC3CC(CC(C3)C1)C2` (centres undefined) the same measures were 5.9 nM, 25 nM and 288 nM.
With `O=C(C1CCC1)N1CCN(C(c2ccccc2)c2ccc(Cl)cc2Cl)CC1` (centres undefined), the Ki turned out to be 291 nM on Cannabinoid receptor 1 [1] and 2120 nM at Cannabinoid receptor 2. This molecule also returned an IC50 against Cannabinoid receptor 1 [2] of more than 10000 nM.
Regarding `Cc1ccc(C(c2ccc(Cl)cc2Cl)N2CCN(C(=O)NN3CCCCC3)CC2)cc1` (centres undefined), the values for the inhibitory constant (Ki) on Cannabinoid receptor 1 [1] and at Cannabinoid receptor 2 were 3 nM and 317 nM, respectively. On Cannabinoid receptor 1 [2], this molecule gave a half-inhibitory concentration (IC50) of 15 nM.
As to `O=C(NC1CCCCC1)N1CCN(C(c2ccccc2)c2ccc(Cl)cc2F)CC1` (centres undefined), the figures for the Ki on Cannabinoid receptor 1 [1] and at Cannabinoid receptor 2 were 3.1 nM and 526 nM, respectively. At Cannabinoid receptor 1 [2], this molecule gave an IC50 of 124 nM.
Regarding `S=C(NC1CCCCC1)N1CCN(C(c2ccccc2)c2ccccc2)CC1`, the values for the Ki on Cannabinoid receptor 1 [1] and at Cannabinoid receptor 2 were 106 nM and 1870 nM, respectively.
Regarding `O=C(C1CCCCC1)N1CCN(C(c2ccccc2)c2ccc(Cl)cc2Cl)CC1` (centres undefined), the Ki on Cannabinoid receptor 1 [1] stood at 5.8 nM; on Cannabinoid receptor 2 it was 2930 nM. For the same molecule, inhibition against Cannabinoid receptor 1 [2] was half-maximal at 9.3 nM (IC50).
Take `O=C(N1CCCCC1)N1CCN(C(c2ccccc2)c2ccc(Cl)cc2Cl)CC1` (centres undefined): the Ki was found to be 56 nM on Cannabinoid receptor 1 [1] and 987 nM at Cannabinoid receptor 2. At Cannabinoid receptor 1 [2], this molecule gave an IC50 of more than 10000 nM.
`CCCCNC(=O)N1CCN(C(c2ccccc2)c2ccc(Cl)cc2Cl)CC1` (centres undefined): the inhibition constant (Ki) on Cannabinoid receptor 2 amounted to 918 nM.
Regarding `O=C(NC1CCCCC1)N1CCN(C(c2ccc(C(F)(F)F)cc2)c2ccc(Cl)cc2Cl)CC1` (centres undefined), the Ki amounted to 1.2 nM on Cannabinoid receptor 1 [1] and 274 nM on Cannabinoid receptor 2. The midpoint of inhibition against Cannabinoid receptor 1 [2], the IC50, lay at 57 nM.
`O=C(N1CCOCC1)N1CCN(C(c2ccccc2)c2ccc(Cl)cc2Cl)CC1` (centres undefined): the Ki on Cannabinoid receptor 1 [1] is 111 nM; at Cannabinoid receptor 2, 618 nM. The molecule also gave an IC50 against Cannabinoid receptor 1 [2] of more than 10000 nM.
`O=C(NC1CCCCC1)N1CCN(C(c2ccccc2)c2ccc(Br)cc2F)CC1` (centres undefined): the Ki on Cannabinoid receptor 1 [1] turned out to be 1.8 nM; on Cannabinoid receptor 2, 322 nM. Also, the concentration for half-maximal inhibition (IC50) on Cannabinoid receptor 1 [2] is 87 nM.
Regarding `O=C(NC1CCCCC1)N1CCN(C(c2ccc(Oc3ccccc3)cc2)c2ccc(Cl)cc2Cl)CC1` (centres undefined), the Ki at Cannabinoid receptor 1 [1] was found to be 1.1 nM; on Cannabinoid receptor 2 it was 52 nM. Besides, inhibition at Cannabinoid receptor 1 [2] was half-maximal at 34 nM (IC50).
With `O=C(NC1CCCCC1)N1CCN(C(c2ccccc2)c2ccc(Cl)cc2Cl)CC1` (centres undefined), the Ki came out at 1.6 nM at Cannabinoid receptor 1 [1] and 432 nM on Cannabinoid receptor 2. For the same molecule, the IC50 on Cannabinoid receptor 1 [2] amounted to 9.2 nM.
For orientation: EC50 means the concentration needed to bring the measured effect to its halfway point. In general, half-life refers to how long it takes for the measured level to halve. On to `Cc1ccc(C(c2ccc(Cl)cc2Cl)N2CCN(C(=O)NC3CCCCC3)CC2)cc1` (centres undefined), for which the inhibition constant (Ki) on Cannabinoid receptor 1 [1] was 0.15 nM; at Cannabinoid receptor 2, 329 nM. The IC50 against Cannabinoid receptor 1 [2] came to 2.7 nM. Moreover, the EC50 at Cannabinoid receptor 1 [3] came to 0.87 nM. For the same molecule, the half-life in data set [4] is 2.4 h. The figures for the Activity in the data set with Rattus norvegicus [5] and with Rattus norvegicus [6] were 39% and 22%, respectively. Further, the result in the data set on Rattus norvegicus [7] and with Rattus norvegicus [8] was Active.
`CCCCNC(=O)N1CCN(C(c2ccccc2)c2ccccc2)CC1`: the Ki was found to be 239 nM at Cannabinoid receptor 1 [1] and 2830 nM at Cannabinoid receptor 2.
